Converted amounts (≈) assume the structure as drawn.
Key:
Escherichia coli = assay: In vitro antibacterial activity of compound against Escherichia coli SKF 12140; format: functional
Klebsiella pneumoniae = assay: In vitro antibacterial activity of compound against Klebsiella pneumoniae ISM; format: functional
[1] = test system: Mycobacterium scrofulaceum; assay: In vitro activity of compound against slowly growing Mycobacterium scrofulaceum 1292; format: functional
Outline: (§1)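 Medium was Middlebrook 7H10 agar with 2% glycerol and 10% OADC. Organisms from Loevenstein-Jensen slants were grown in 7H9 broth with 0.5% Tween and 10% OADC, adjusted to McFarland no. 1, and spotted with a multipoint inoculator. Sealed plates were incubated at 22, 30 or 37 °C for 4-20 days depending on strain.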

[2] = test system: Mycobacterium scrofulaceum; assay: In vitro activity of compound against slowly growing Mycobacterium scrofulaceum 1293; format: functional; outline: as §1
[3] = test system: Mycobacterium scrofulaceum; assay: In vitro activity of compound against slowly growing Mycobacterium scrofulaceum 1297; format: functional; outline: as §1
[4] = test system: Mycobacterium scrofulaceum; assay: In vitro activity of compound against slowly growing Mycobacterium scrofulaceum 1301; format: functional; outline: as §1
[5] = test system: Mycolicibacterium smegmatis; assay: In vitro activity of compound against rapidly growing Mycobacterium smegmatis 139; format: functional; outline: as §1
[6] = test system: Mycolicibacterium smegmatis; assay: In vitro activity of compound against rapidly growing Mycobacterium smegmatis 1442; format: functional; outline: as §1
[7] = test system: Mycolicibacterium smegmatis; assay: In vitro activity of compound against rapidly growing Mycobacterium smegmatis 31; format: functional; outline: as §1
Mycobacterium xenopi [8] = assay: In vitro activity compound against slowly growing Mycobacterium xenopi 1446; format: functional; outline: as §1
Mycobacterium xenopi [9] = assay: In vitro activity of compound against slowly growing Mycobacterium xenopi 554; format: functional; outline: as §1
Mycobacterium xenopi [10] = assay: In vitro activity of compound against slowl growingy Mycobacterium xenopi 555; format: functional; outline: as §1
Mycolicibacterium phlei [11] = assay: In vitro activity of compound against rapidly growing Mycobacterium phlei 141; format: functional; outline: as §1
Mycolicibacterium phlei [12] = assay: In vitro activity of compound against rapidly growing Mycobacterium phlei 1283; format: functional; outline: as §1
Mycolicibacterium phlei [13] = assay: In vitro activity of compound against rapidly growing Mycobacterium phlei 1289; format: functional; outline: as §1
Mycobacterium kansasii [14] = assay: In vitro activity compound against slowly growing Mycobacterium kansasii 1298; format: functional; outline: as §1
Mycobacterium kansasii [15] = assay: In vitro activity of compound against slowly growing Mycobacterium kansasii 1299; format: functional; outline: as §1
Mycobacterium marinum [16] = assay: In vitro activity of compound against slowly growing Mycobacterium marinum 1388; format: functional; outline: as §1
Mycobacterium marinum [17] = assay: In vitro activity of compound against slowly growing Mycobacterium marinum 1390; format: functional; outline: as §1
Mycobacterium marinum [18] = assay: In vitro activity of compound against slowly growing Mycobacterium marinum 1391; format: functional; outline: as §1
[19] = test system: Mycolicibacterium fortuitum; assay: In vitro activity of compound against rapidly growing Mycobacterium fortuitum 114; format: functional; outline: as §1
[20] = test system: Mycolicibacterium fortuitum; assay: In vitro activity of compound against rapidly growing Mycobacterium fortuitum 1285; format: functional; outline: as §1
[21] = test system: Mycolicibacterium fortuitum; assay: In vitro activity of compound against rapidly growing Mycobacterium fortuitum 1287; format: functional; outline: as §1
[22] = test system: Mycolicibacterium fortuitum; assay: In vitro activity compound against rapidly growing Mycobacterium fortuitum 1302; format: functional; outline: as §1
[23] = test system: Mycolicibacterium fortuitum; assay: In vitro activity of compound against rapidly growing Mycobacterium fortuitum 140; format: functional; outline: as §1
[24] = test system: Mycolicibacterium fortuitum; assay: In vitro activity compound against rapidly growing Mycobacterium fortuitum 1440; format: functional; outline: as §1
[25] = test system: Mycolicibacterium fortuitum; assay: In vitro activity of compound against rapidly growing Mycobacterium fortuitum 646; format: functional; outline: as §1
[26] = test system: Mycolicibacterium fortuitum; assay: In vitro activity of compound against rapidly growing Mycobacterium fortuitum 726; format: functional; outline: as §1
Mycobacterium gordonae [27] = assay: In vitro activity of compound against slowly growing Mycobacterium gordonae 1294; format: functional; outline: as §1
Mycobacterium gordonae [28] = assay: In vitro activity of compound against slowly growing Mycobacterium gordonae 1441; format: functional; outline: as §1
Mycobacterium kansasii [29] = assay: In vitro activity compound against slowly growing Mycobacterium kansasii 1291; format: functional; outline: as §1
[30] = test system: Mycolicibacterium flavescens; assay: In vitro activity of compound against rapidly growing Mycobacterium flavescens 1284; format: functional; outline: as §1
[31] = test system: Mycolicibacterium flavescens; assay: In vitro activity of compound against rapidly growing Mycobacterium flavescens 1286; format: functional; outline: as §1
Mycobacterium marinum [32] = assay: In vitro activity of compound against slowly growing Mycobacterium marinum 1392; format: functional; outline: as §1
Mycobacterium marinum [33] = assay: In vitro activity of compound against slowly growing Mycobacterium marinum 1393; format: functional; outline: as §1
Mycobacterium marinum [34] = assay: In vitro activity of compound against slowly growing Mycobacterium marinum 1394; format: functional; outline: as §1
Mycobacterium marinum [35] = assay: In vitro activity of compound against slowly growing Mycobacterium marinum 1447; format: functional; outline: as §1
Mycobacterium avium [36] = assay: 50% inhibition of the 20 Mycobacterium (MAC) avium complex clinical isolates; format: functional
Outline: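 Agar-dilution MICs, 2-fold dilutions over 128-0.0001 μg/mL, on Middlebrook 7H10 agar with 2% glycerol and 10% OADC. Organisms from Loevenstein-Jensen slants were grown in 7H9 broth with 0.5% Tween and 10% OADC, adjusted to McFarland no. 1, and spotted with a multipoint inoculator. Plates were sealed and incubated at 22, 30 or 37 °C for 4-20 days depending on strain.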

Neisseria gonorrhoeae = assay: In vitro antibacterial activity of compound against Neisseria gonorrhoeae ISM 68/126; format: functional
Pseudomonas aeruginosa = assay: In vitro antibacterial activity of compound against Pseudomonas aeruginosa ATCC 10145; format: functional
Outline: (§2)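 Twofold microdilution MIC in Iso-Sensitest broth over 128-0.0001 µg/mL. Inoculum was 10^4 cfu/mL, with incubation at 37 °C for 18-24 h.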

Proteus vulgaris = assay: In vitro antibacterial activity of compound against Proteus vulgaris X19H ATCC 881; format: functional
[37] = test system: Staphylococcus epidermidis; assay: In vitro antibacterial activity of compound against Staphylococcus epidermidis ATCC 12228; format: functional; outline: as §2
Streptococcus pyogenes [38] = assay: Inhibitory concentration of compound against Streptococcus pyogenus septicemia in the mouse, administarted in OS route; format: functional
Outline: (§3)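 Male and female CD1 mice (18-22 g) were infected ip with S. pyogenes C203, with the challenge set so untreated mice died within 48 h. Groups of five received a single treatment immediately after infection. ED50 was calculated from the percentage surviving at each dose on day 10.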

Streptococcus pyogenes [39] = assay: Inhibitory concentration of compound against Streptococcus pyogenus septicemia in the mouse, administarted in subcutaneous route; format: functional; conditions: sc; outline: as §3
Streptococcus pyogenes [40] = assay: Minimum inhibitory concentration of compound against Streptococcus pyogenus septicemia in the mouse; format: functional
Streptococcus pyogenes [41] = assay: In vitro antibacterial activity of compound against Streptococcus pyogenes C 203 SKF 13400; format: functional
Outline: (§4)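 Streptococcal MICs were run by twofold microdilution in Todd-Hewitt broth over 128-0.0001 µg/mL. Inoculum was 10^4 cfu/mL, with incubation at 37 °C for 18-24 h.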

Staphylococcus aureus = assay: In vitro antibacterial activity of compound against Staphylococcus aureus Tour L 165; format: functional; outline: as §2
Streptococcus pneumoniae = assay: In vitro antibacterial activity of compound against Streptococcus pneumoniae UC 41; format: functional; outline: as §4
Enterococcus faecalis = assay: In vitro antibacterial activity of compound against Streptococcus faecalis ATCC 7080.; format: functional; outline: as §2
[42] = test system: Mycolicibacterium fortuitum; assay: In vitro activity of compound against rapidly growing Mycobacterium fortuitum 645; format: functional; outline: as §1
Haemophilus influenzae = assay: In vitro antibacterial activity of compound against Haemophilus influenzae ATCC 19418; format: functional
Mycobacterium xenopi [43] = assay: In vitro activity of compound against slowly growing Mycobacterium xenopi 556; format: functional; outline: as §1
Mycobacterium avium [44] = assay: 90% inhibition of the 20 Mycobacterium avium complex (MAC) clinical isolates
Mycobacteroides chelonae = assay: In vitro activity of compound against rapidly growing Mycobacterium chelonae 1443
Mycobacterium avium [45] = assay: Minimum inhibitory concentration of compound against 20 Mycobacterium avium complex (MAC) clinical isolates

`CCN(CC)c1nc2c(s1)c1c(O)c3c(O)c(C)c4c(c32)C(=O)C(C)(O/C=C/C(OC)C(C)C(OC(C)=O)C(C)C(O)C(C)C(O)C(C)/C=C/C=C(/C)C(=O)N1)O4` (stereo not given) was tested, and the MIC (Escherichia coli) was 32 µg/mL (≈ 39.5 µM), the MIC (Klebsiella pneumoniae) was 32 µg/mL (≈ 39.5 µM) and the MIC [1] was 0.032 µg/mL (≈ 0.0395 µM). It also gave an MIC [2] of 0.125 µg/mL (≈ 0.154 µM), an MIC [3] of 0.063 µg/mL (≈ 0.0778 µM) and an MIC [4] of 2 µg/mL (≈ 2.47 µM). The MIC [5] was 8 µg/mL (≈ 9.88 µM), the MIC [6] was 8 µg/mL (≈ 9.88 µM) and the MIC [7] was 8 µg/mL (≈ 9.88 µM). It also gave an MIC (Mycobacterium xenopi [8]) of 4 µg/mL (≈ 4.94 µM), an MIC (Mycobacterium xenopi [9]) of 2 µg/mL (≈ 2.47 µM) and an MIC (Mycobacterium xenopi [10]) of 4 µg/mL (≈ 4.94 µM). It also gave an MIC (Mycolicibacterium phlei [11]) of 0.032 µg/mL (≈ 0.0395 µM), an MIC (Mycolicibacterium phlei [12]) of 0.125 µg/mL (≈ 0.154 µM) and an MIC (Mycolicibacterium phlei [13]) of 2 µg/mL (≈ 2.47 µM). For the same compound, the MIC (Mycobacterium kansasii [14]) was 0.25 µg/mL (≈ 0.309 µM), the MIC (Mycobacterium kansasii [15]) was 2 µg/mL (≈ 2.47 µM) and the MIC (Mycobacterium marinum [16]) was 2 µg/mL (≈ 2.47 µM). For the same compound, the MIC (Mycobacterium marinum [17]) was 4 µg/mL (≈ 4.94 µM), the MIC (Mycobacterium marinum [18]) was 1 µg/mL (≈ 1.23 µM) and the MIC [19] was 16 µg/mL (≈ 19.8 µM). The MIC [20] was 16 µg/mL (≈ 19.8 µM), the MIC [21] was 2 µg/mL (≈ 2.47 µM) and the MIC [22] was 2 µg/mL (≈ 2.47 µM). For the same compound, the MIC [23] was 16 µg/mL (≈ 19.8 µM), the MIC [24] was 16 µg/mL (≈ 19.8 µM) and the MIC [25] was 32 µg/mL (≈ 39.5 µM). It also gave an MIC [26] of 32 µg/mL (≈ 39.5 µM), an MIC (Mycobacterium gordonae [27]) of 0.5 µg/mL (≈ 0.617 µM) and an MIC (Mycobacterium gordonae [28]) of 2 µg/mL (≈ 2.47 µM). The MIC (Mycobacterium kansasii [29]) was 2 µg/mL (≈ 2.47 µM), the MIC [30] was 32 µg/mL (≈ 39.5 µM) and the MIC [31] was 0.25 µg/mL (≈ 0.309 µM). It also gave an MIC (Mycobacterium marinum [32]) of 1 µg/mL (≈ 1.23 µM), an MIC (Mycobacterium marinum [33]) of 1 µg/mL (≈ 1.23 µM) and an MIC (Mycobacterium marinum [34]) of 1 µg/mL (≈ 1.23 µM). It also gave an MIC (Mycobacterium marinum [35]) of 1 µg/mL (≈ 1.23 µM), an MIC50 (Mycobacterium avium [36]) of 2 µg/mL (≈ 2.47 µM) and an MIC (Neisseria gonorrhoeae) of 0.5 µg/mL (≈ 0.617 µM). The MIC (Pseudomonas aeruginosa) was 8 µg/mL (≈ 9.88 µM), the MIC (Proteus vulgaris) was 32 µg/mL (≈ 39.5 µM) and the MIC [37] was 0.063 µg/mL (≈ 0.0778 µM). It also gave an ED50 (Streptococcus pyogenes [38]) of 1.23 mg/kg, an ED50 (Streptococcus pyogenes [39]) of 1.62 mg/kg and an MIC (Streptococcus pyogenes [40]) of 0.135 µg/mL (≈ 0.167 µM). For the same compound, the MIC (Streptococcus pyogenes [41]) was 0.125 µg/mL (≈ 0.154 µM), the MIC (Staphylococcus aureus) was 0.125 µg/mL (≈ 0.154 µM) and the MIC (Streptococcus pneumoniae) was 0.063 µg/mL (≈ 0.0778 µM). The MIC (Enterococcus faecalis) was 2 µg/mL (≈ 2.47 µM), the MIC [42] was 2 µg/mL (≈ 2.47 µM) and the MIC (Haemophilus influenzae) was 0.5 µg/mL (≈ 0.617 µM). The MIC (Mycobacterium xenopi [43]) was 4 µg/mL (≈ 4.94 µM), the MIC90 (Mycobacterium avium [44]) was 2 µg/mL (≈ 2.47 µM) and the MIC (Mycobacteroides chelonae) was greater than 128 µg/mL. It also gave an MIC (Mycobacterium avium [45]) of 0.5 µg/mL (≈ 0.617 µM).
